Assay results from ChEMBL document CHEMBL3102749, “Antiprotozoal activity of dicationic 3,5-diphenylisoxazoles, their prodrugs and aza-analogues” (Bioorg Med Chem, 2014).
Calls of active or inactive are those of the source. No cut-off for these calls is given here.

How the values were obtained:
[1] = Selectivity index, ratio of IC50 for rat L6 cells to IC50 for chloroquine/pyrimethamine-resistant Plasmodium falciparum K1 infected in human red blood cells; assay type: toxicity, cell-based; conditions: read-out: Ratio IC50
How it was run: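 Ratio of IC50 in L6 rat myoblast cytotoxicity assay to IC50 against P. falciparum K1; each IC50 is the mean of two independent assays.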

[2] = Selectivity index, ratio of IC50 for rat L6 cells to IC50 for Trypanosoma brucei rhodesiense STIB900; assay type: toxicity, cell-based; conditions: read-out: Ratio IC50
How it was run: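 Ratio of IC50 in L6 rat myoblast cytotoxicity assay to IC50 against T. b. rhodesiense STIB900; each IC50 is the mean of two independent assays.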

L6 = test: Cytotoxicity against rat L6 cells assessed as cell viability after 70 hrs by Alamar blue assay; assay type: cell-based; conditions: L6, 70 h
Plasmodium falciparum = test: Antiplasmodial activity against chloroquine/pyrimethamine-resistant Plasmodium falciparum K1 infected in human red blood cells assessed as [3H]-hypoxanthine incorporation incubated for 48 hrs prior to [3H]-hypoxanthine addition measured after 24 hrs by liquid scintillation counting analysis; assay type: functional, organism-based
[3] = system: Trypanosoma brucei rhodesiense; test: Antitrypanosomal activity against Trypanosoma brucei rhodesiense STIB900 assessed as growth inhibition after 70 hrs by Alamar blue assay; assay type: functional, organism-based; conditions: STIB900, 70 h
[4] = system: Trypanosoma brucei rhodesiense; test: Trypanocidal activity against bloodstream form of Trypanosoma brucei rhodesiense STIB900 infected in NMRI mouse assessed as mean survival days at 5 mg/kg, ip qd administered for 4 days; assay type: functional; conditions: route intraperitoneal
How it was run: (§1)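 Mice infected with T. b. rhodesiense STIB900 (acute model) dosed once daily for 4 consecutive days, ip (diamidines) or oral (prodrugs). Cure means survival to 60 days post infection without parasitemia relapse. Mean survival days post infection are averaged over all mice, with cured mice counted as >60 days.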

[5] = system: Trypanosoma brucei rhodesiense; test: Trypanocidal activity against bloodstream form of Trypanosoma brucei rhodesiense STIB900 infected in NMRI mouse assessed as decrease in parasitemia at 5 mg/kg, ip qd administered for 4 days measured once per week until 60 days by microscopic analysis; assay type: functional, organism-based; set-up: dose 5 mg/kg
How it was run: (§2)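 Mice infected with T. b. rhodesiense STIB900 received one dose daily for 4 consecutive days, 4 mice per group. Diamidines were given intraperitoneally and prodrugs orally. The primary endpoint was cures per group: a mouse counted as cured if it survived 60 days post-infection without parasitemia relapse.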

[6] = system: Trypanosoma brucei rhodesiense; test: Trypanocidal activity against bloodstream form of Trypanosoma brucei rhodesiense STIB900 infected in NMRI mouse assessed as mean survival days at 25 mg/kg, po qd administered for 4 days; assay type: functional; how it was run: as §1
[7] = system: Trypanosoma brucei rhodesiense; test: Trypanocidal activity against bloodstream form of Trypanosoma brucei rhodesiense STIB900 infected in NMRI mouse assessed as decrease in parasitemia at 25 mg/kg, po qd administered for 4 days measured once per week until 60 days by microscopic analysis; assay type: functional, organism-based; set-up: dose 25 mg/kg; how it was run: as §2

Row | Compound | MSD [4] [days] | Activity [5] | MSD [6] [days] | Activity [7] | other results
1 | N=C(N)c1cccc(-c2cc(-c3cc(C(=N)N)ccn3)on2)c1 |  |  |  |  | selectivity ratio [1]: > 7230; selectivity ratio [2]: > 986; IC50 (L6): > 180 µM; IC50 (Plasmodium falciparum): 0.0249 µM; IC50 [3]: 0.183 µM
2 | COc1ccc(C(=N)N)cc1-c1cc(-c2ccc(C(=N)N)cc2[N+](=O)[O-])no1.Cl.Cl | >60 | Active |  |  | 
3 | Cl.Cl.N/C(=N\O)c1ccc(-c2cc(-c3cc(/C(N)=N/O)ccc3[N+](=O)[O-])no2)cc1 |  |  | 7.25 | inactive | 
4 | COc1c(/C(N)=N/O)cccc1-c1cc(-c2cccc(/C(N)=N/O)c2OC)on1.Cl.Cl |  |  | 6 | inactive | 
5 | Cl.Cl.Cl.N=C(N)c1ccc(-c2cc(-c3ccc(C(=N)N)cc3Cl)on2)cc1 | >31 | inactive |  |  | 
6 | Cl.Cl.N=C(N)c1ccc(-c2cc(-c3cc(C(=N)N)ccn3)on2)cc1 | 28.5 | inactive |  |  | selectivity ratio [1]: 2570; selectivity ratio [2]: 2320; IC50 (L6): 149 µM; IC50 (Plasmodium falciparum): 0.058 µM; IC50 [3]: 0.0643 µM
7 | CO/N=C(\N)c1cccc(-c2cc(-c3ccc(/C(N)=N/OC)cc3OC)on2)c1.Cl.Cl |  |  | 7.25 | inactive | 
8 | COc1cc(C(=N)N)ccc1-c1cc(-c2ccc(C(=N)N)cc2OC)on1.Cl.Cl | >60 | Active |  |  | 
9 | CO/N=C(\N)c1ccc(-c2cc(-c3cc(/C(N)=N/OC)ccc3OC)no2)cc1.Cl.Cl |  |  | >37.25 |  | 
10 | Nc1nc(N)nc(Nc2ccc([As]3SCC(CO)S3)cc2)n1 (stereo not given) |  | Active |  |  | 
11 | COc1cc(C(=N)N)ccc1-c1cc(-c2ccc(C(=N)N)cc2)on1.Cl.Cl | >60 | Active |  |  | 
12 | Cl.Cl.N=C(N)c1ccc(-c2cc(-c3ccc(C(=N)N)cc3[N+](=O)[O-])no2)cc1 | >51.25 |  |  |  | 
13 | Cl.Cl.Cl.N=C(N)c1cccc(-c2cc(-c3ccc(C(=N)N)cc3Cl)no2)c1 | 24 | inactive |  |  | 
14 | Cl.Cl.N/C(=N\O)c1cccc(-c2cc(-c3cccc(/C(N)=N/O)c3)on2)c1 |  |  | 7.5 | inactive | 
15 | Cl.Cl.N=C(N)c1ccc(-c2cc(-c3cncc(C(=N)N)c3)on2)cc1 | >54.5 |  |  |  | selectivity ratio [1]: 231; selectivity ratio [2]: 302; IC50 (L6): 4.37 µM; IC50 (Plasmodium falciparum): 0.0189 µM; IC50 [3]: 0.0144 µM
16 | CO/N=C(\N)c1ccc(-c2cc(-c3ccc(/C(N)=N/OC)cc3Cl)on2)cc1.Cl.Cl.Cl |  |  | 39 | inactive | 
17 | COc1cc(/C(N)=N/O)ccc1-c1cc(-c2ccc(/C(N)=N/O)cc2OC)on1.Cl.Cl |  |  | 12 | inactive | 
18 | Cl.Cl.N=C(N)c1cccc(-c2cc(-c3ccc(C(=N)N)nc3)no2)c1 | >60 | Active |  |  | selectivity ratio [1]: 3800; selectivity ratio [2]: 1120; IC50 (L6): 2.08 µM; IC50 (Plasmodium falciparum): 0.0005 µM; IC50 [3]: 0.0018 µM
19 | CO/N=C(\N)c1cccc(-c2cc(-c3ccc(/C(N)=N/OC)cc3OC)no2)c1.Cl.Cl |  |  | >50 |  | 
20 | Cl.Cl.N=C(N)c1ccc(-c2cc(-c3ccc(C(=N)N)cn3)on2)cc1 | >44 |  |  |  | selectivity ratio [1]: 3750; selectivity ratio [2]: 2970; IC50 (L6): 35.9 µM; IC50 (Plasmodium falciparum): 0.0096 µM; IC50 [3]: 0.0121 µM
21 | Cl.Cl.N/C(=N\O)c1ccc(-c2cc(-c3cccc(/C(N)=N/O)c3)no2)cc1 |  |  | 20 | inactive | 
22 | CO/N=C(\N)c1cccc(-c2cc(-c3ccc(/C(N)=N/OC)cc3Cl)on2)c1.Cl.Cl.Cl |  |  | 14 | inactive | 
23 | COc1cc(/C(N)=N/O)ccc1-c1cc(-c2cccc(/C(N)=N/O)c2)no1.Cl.Cl |  |  | 8 | inactive | 
24 | N=C(N)c1ccnc(-c2cc(-c3cc(C(=N)N)ccn3)on2)c1 |  |  |  |  | selectivity ratio [1]: > 550; selectivity ratio [2]: > 32; IC50 (L6): > 180 µM; IC50 (Plasmodium falciparum): 0.327 µM; IC50 [3]: 5.71 µM
25 | Cl.Cl.N=C(N)c1ccc(-c2cc(-c3cccc(C(=N)N)c3)no2)nc1 | >38.75 | inactive |  |  | selectivity ratio [1]: 27800; selectivity ratio [2]: 15900; IC50 (L6): 115 µM; IC50 (Plasmodium falciparum): 0.0041 µM; IC50 [3]: 0.0072 µM
